Measurements published in ChEMBL document CHEMBL1130323, “Synthesis and anti-HIV activity of novel N-1 side chain-modified analogs of 1-[(2-hydroxyethoxy)methyl]-6-(phenylthio)thymine (HEPT)” (J Med Chem, 1997).
pIC50: −log10 of the molar value.

Columns and labels:
MT4 = test: Effective concentration required to achieve 50% inhibition of HIV-1 multiplication in human T-4 lymphoblastoid cell line MT-4 IIIB; type: functional, cell-based
In short: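 MT-4 cells infected with 50 TCID50 of HIV-1 IIIB and allowed 30 min adsorption, then washed. Cells were cultured with graded compound concentrations for 5 days. Protection from virus-induced cytopathogenicity was read by MTT reduction to formazan (OD 540 nm). IC50 was taken from a median effect plot. Means of at least two separate experiments.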

[1] = Concentration which reduces the cell viability by 50% (CEM-SS / MT-4); type: functional; settings: Homo sapiens
In short: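 Cytotoxicity measured on uninfected CEM-SS or MT-4 cells by MTT assay in the same experiment as the antiviral test, with cells cultured with graded compound concentrations for 5 days. Formazan read as OD at 540 nm. CC50 is the concentration reducing viability by 50%, calculated from a median effect plot. Means of at least two separate experiments.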

CEM-SS = test: Effective concentration required to achieve 50% inhibition of HIV-1 multiplication in human T-4 lymphoblastoid cell line CEM-SS/LAI; type: functional, cell-based
In short: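 CEM-SS cells infected with 100 TCID50 of HIV-1 Lai and allowed 30 min adsorption, then free virus was washed off. Cells were cultured with graded compound concentrations for 5 days. Virus production was read as reverse transcriptase activity of virions in culture supernatants. IC50 was taken from a median effect plot. Means of at least two separate experiments.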

| Compound | pIC50 (MT4) | CC50 [1] | pIC50 (CEM-SS) |
| --- | --- | --- | --- |
| Cc1c(Sc2ccccc2)n(COCCNC(=O)CCP(=O)(O)O)c(=O)[nH]c1=O | < 5.00 | > 1 µM | < 5.00 |
| Cc1c(Sc2ccccc2)n(COCCNC(=O)CNCP(=O)(O)O)c(=O)[nH]c1=O | < 4.00 | > 1 µM | < 4.00 |
| CCc1c(Sc2ccccc2)n(COCc2ccccc2)c(=O)[nH]c1=O | 8.23 |  |  |
| Cc1c(Sc2ccccc2)n(C/C=C/c2ccccc2)c(=O)[nH]c1=O | 5.60 | > 1 µM | 6.64 |
| Cc1c(Sc2ccccc2)n(C/C=C/c2cc3ccccc3o2)c(=O)[nH]c1=O | < 6.00 | > 1 µM | < 6.00 |
| CCc1c(Sc2ccccc2)n(C/C=C/c2ccccc2)c(=O)[nH]c1=O | 6.72 | > 1 µM | 7.80 |
| Cc1c(Sc2ccccc2)n(COCCI)c(=O)[nH]c1=O | < 5.00 | > 1 µM | 5.66 |
| CCc1c(Sc2cc(C)cc(C)c2)n(COCc2ccccc2)c(=O)[nH]c1=O | 8.49 |  |  |
| CCc1c(Sc2cc(C)cc(C)c2)n(C/C=C/c2cccs2)c(=O)[nH]c1=O | 7.40 | > 1 µM | 7.55 |
| Cc1c(Sc2ccccc2)n(COCCNC(=O)CCCl)c(=O)[nH]c1=O | 4.40 | > 1 µM | 4.94 |
| Cc1c(Sc2ccccc2)n(COCCN2CCOCC2)c(=O)[nH]c1=O | < 4.00 | > 1 µM | < 4.00 |
| Cc1c(Sc2ccccc2)n(C/C=C/C2CCCCC2)c(=O)[nH]c1=O | < 6.00 | > 1 µM | < 6.00 |
| Cc1c(Sc2ccccc2)n(C/C=C/c2cccs2)c(=O)[nH]c1=O | < 6.00 | > 1 µM | 6.85 |
| Cc1c(Sc2ccccc2)n(COCCN(C(=O)c2ccccc2)C(=O)c2ccccc2)c(=O)[nH]c1=O | < 6.00 | > 1 µM | < 6.00 |
| Cc1c(Sc2ccccc2)n(COCc2ccccc2)c(=O)[nH]c1=O | 6.13 | > 1 µM | 7.05 |
| CCc1c(Sc2ccccc2)n(C/C=C/c2ccc([N+](=O)[O-])s2)c(=O)[nH]c1=O | < 6.00 | > 1 µM | 6.03 |
| Cc1c(Sc2ccccc2)n(COCCNC(=O)c2ccccc2)c(=O)[nH]c1=O | < 5.00 | > 1 µM | < 5.00 |
| CCc1c(Sc2ccccc2)n(C/C=C/c2cccs2)c(=O)[nH]c1=O | 7.10 | > 1 µM | 8.10 |

| Compound | pIC50 (MT4) | CC50 [1] | pIC50 (CEM-SS) |
| --- | --- | --- | --- |
| CCc1c(Sc2ccccc2)n(C/C=C/c2ccco2)c(=O)[nH]c1=O | 6.77 | > 1 µM | 8.10 |
| Cc1c(Sc2ccccc2)n(COCCN2CCNCC2)c(=O)[nH]c1=O | < 5.00 | > 1 µM | < 5.00 |
| Cc1c(Sc2ccccc2)n(COCCNc2ccccc2)c(=O)[nH]c1=O | 6.00 | > 1 µM | 7.26 |
| Cc1c(Sc2ccccc2)n(COCCN)c(=O)[nH]c1=O |  | > 1 µM | 4.51 |
| Cc1c(Sc2ccccc2)n(C/C=C/c2ccc([N+](=O)[O-])s2)c(=O)[nH]c1=O | < 6.00 | > 1 µM | < 6.00 |
| Cc1c(Sc2ccccc2)n(COCCSc2ccccn2)c(=O)[nH]c1=O | < 6.00 | > 1 µM | 6.08 |
| CCc1c(Sc2cc(C)cc(C)c2)n(C/C=C/c2ccccc2)c(=O)[nH]c1=O |  | > 1 µM | 7.51 |
| Cc1c(Sc2ccccc2)n(COCCN(CC#N)CC#N)c(=O)[nH]c1=O | < 4.00 | > 1 µM | 4.56 |
| CCc1c(Sc2cc(C)cc(C)c2)n(C/C=C/c2ccco2)c(=O)[nH]c1=O | 7.40 | > 1 µM | 8.00 |
| Cc1c(Sc2ccccc2)n(C/C=C/c2ccco2)c(=O)[nH]c1=O | < 6.00 | > 1 µM | 6.48 |
| Cc1c(Sc2ccccc2)n(COCCBr)c(=O)[nH]c1=O | 5.55 | > 1 µM | 6.12 |
| CCc1c(Sc2ccccc2)n(C/C=C/c2cc3ccccc3o2)c(=O)[nH]c1=O | < 6.00 | > 1 µM | 7.42 |
| Cc1c(Sc2ccccc2)n(COCCN(c2ccccc2)c2ccccc2)c(=O)[nH]c1=O | < 5.00 | > 1 µM | 5.06 |
| Cc1c(Sc2ccccc2)n(COCCSc2ccccc2)c(=O)[nH]c1=O |  | > 1 µM | < 6.00 |
| Cc1c(Sc2ccccc2)n(C/C=C/c2cccnc2)c(=O)[nH]c1=O | 7.00 | > 1 µM | 6.82 |
| Cc1c(Sc2ccccn2)n(COCCSc2ccccn2)c(=O)[nH]c1=O | 5.10 | > 1 µM | 6.36 |
| Cc1c(Sc2ccccn2)n(COCCSc2ccccc2)c(=O)[nH]c1=O | < 6.00 | > 1 µM | 6.00 |
| Cc1c(Sc2ccccc2)n(COCCO)c(=O)[nH]c1=O [HEPT] | 4.96 | > 1 µM | 5.70 |
